{"source": "ChEMBL document CHEMBL3102703", "about": "“Chemical constituents from Inonotus obliquus and their biological activities” (J Nat Prod, 2014)", "key": {"[1]": {"assay": "Hepatoprotective activity in rat WB-F344 cells assessed as inhibition of D-galactosamine-induced toxicity at 10 uM preincubated for 1 hr followed by D-galactosamine challenge measured after 24 hrs by MTT assay relative to control", "assay_type": "functional", "method_in_brief": "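WB-F344 rat liver cells, compounds at 10 μM, D-galactosamine injury. Read-out is optical density. Survival is given as % of untreated normal cells. Inhibition (%) = [(OD sample − OD control)/(OD normal − OD control)] × 100. Bicyclol at 10 μM is the positive control. Data are means ± SD: n = 3 for samples, n = 6 for normal and control wells.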"}, "[2]": {"assay": "Hepatoprotective activity against D-galactosamine-induced toxicity in rat WB-F344 cells assessed as cell survival at 10 uM preincubated for 1 hr followed by D-galactosamine challenge measured after 24 hrs by MTT assay relative to normal cell", "assay_type": "functional", "details": "read-out: Survival", "method_in_brief": "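WB-F344 cells exposed to D-galactosamine, with test agents at 10 μM and bicyclol at 10 μM as positive control. Readout is optical density (OD). Survival is expressed as % of untreated normal cells. Values are means ± SD, n = 3 (n = 6 for normal and model-control groups).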"}, "KB": {"tested_on": "KB", "assay": "Cytotoxicity against human KB cells after 4 days by MTT assay", "assay_type": "functional, cell-based", "details": "96 h"}, "[3]": {"assay": "Cytotoxicity against human Bel7402 cells after 4 days by MTT assay", "assay_type": "functional, cell-based", "details": "Bel-7402, 96 h"}, "A549": {"tested_on": "A549", "assay": "Cytotoxicity against human A549 cells after 4 days by MTT assay", "assay_type": "functional, cell-based", "details": "A549, 96 h"}, "[4]": {"assay": "Inhibition of tyrosine kinase (unknown origin) by ELISA", "design": "species or system Homo sapiens"}}, "data": [{"compound": "CC(C)[C@@H](C)CC[C@@H](C)[C@H]1CC[C@H]2C3=CCC4C[C@@H](O)CC[C@]4(C)[C@H]3CC[C@]12C", "note": "(stereo partly drawn)", "values": [{"measurement": "inhibition at 10 µM", "setting": "[1]", "value": 37.4, "unit": "%"}, {"measurement": "viability at 10 µM", "setting": "[2]", "value": 80, "unit": "%"}]}, {"compound": "O=Cc1ccc(O)c(O)c1", "note": "[PROTOCATECHUALDEHYDE]", "values": [{"measurement": "IC50", "setting": "KB", "value": "> 10", "unit": "µM"}, {"measurement": "IC50", "setting": "[3]", "value": 3.7, "unit": "µM"}, {"measurement": "IC50", "setting": "A549", "value": 3.1, "unit": "µM"}, {"measurement": "IC50", "setting": "[4]", "value": 7.7, "unit": "µM"}]}, {"compound": "CC(C)=CC[C@@H](O)[C@@H](C)[C@H]1CC[C@@]2(C)C3=C(CC[C@]12C)[C@@]1(C)CC[C@H](O)C(C)(C)[C@@H]1CC3", "note": "[INOTODIOL]", "values": [{"measurement": "inhibition at 10 µM", "setting": "[1]", "value": 56.3, "unit": "%"}, {"measurement": "viability at 10 µM", "setting": "[2]", "value": 86, "unit": "%"}]}, {"compound": "CC(C)=CCC(O)[C@@H](C)[C@H]1CC[C@@]2(C)C3=C(C(=O)C[C@]12C)[C@@]1(C)CC[C@H](O)C(C)(C)[C@@H]1CC3", "note": "(stereo partly drawn)", "values": [{"measurement": "inhibition at 10 µM", "setting": "[1]", "value": 81.2, "unit": "%"}, {"measurement": "viability at 10 µM", "setting": "[2]", "value": 94, "unit": "%"}]}, {"compound": "CC(C)=CCC[C@@H](C(=O)O)[C@H]1CC[C@@]2(C)C3=C(CC[C@]12C)[C@@]1(C)CC[C@H](O)C(C)(C)[C@@H]1CC3", "note": "[TRAMETENOLIC ACID]", "values": [{"measurement": "inhibition at 10 µM", "setting": "[1]", "value": 75, "unit": "%"}, {"measurement": "viability at 10 µM", "setting": "[2]", "value": 92, "unit": "%"}]}, {"compound": "CC(C)c1ccc2c(c1)C(=O)C[C@H]1C(C)(C)CCC[C@@]21C(=O)O", "values": [{"measurement": "inhibition at 10 µM", "setting": "[1]", "value": 34.4, "unit": "%"}, {"measurement": "viability at 10 µM", "setting": "[2]", "value": 79, "unit": "%"}]}, {"compound": "CC(C)[C@@H](C)/C=C/[C@@H](C)[C@H]1CC[C@H]2C3=CC[C@H]4C[C@@H](O)CC[C@]4(C)[C@H]3CC[C@]12C", "values": [{"measurement": "inhibition at 10 µM", "setting": "[1]", "value": 43.8, "unit": "%"}, {"measurement": "viability at 10 µM", "setting": "[2]", "value": 82, "unit": "%"}]}, {"compound": "COc1cc(C(=O)O)ccc1O", "note": "[VANILLIC ACID]", "values": [{"measurement": "inhibition at 10 µM", "setting": "[1]", "value": 56.5, "unit": "%"}, {"measurement": "viability at 10 µM", "setting": "[2]", "value": 86, "unit": "%"}]}, {"compound": "C=C(C)C(=O)CC(O)[C@@H](C)[C@H]1CC[C@@]2(C)C3=C(CC[C@]12C)[C@@]1(C)CC[C@H](O)C(C)(C)[C@@H]1CC3", "note": "(stereo partly drawn)", "values": [{"measurement": "IC50", "setting": "KB", "value": 9.9, "unit": "µM"}, {"measurement": "IC50", "setting": "[3]", "value": "> 10", "unit": "µM"}, {"measurement": "IC50", "setting": "A549", "value": "> 10", "unit": "µM"}]}, {"compound": "CC[C@H](CC[C@@H](C)[C@H]1CC[C@H]2[C@@H]3CCC4=C[C@@H](O)CC[C@]4(C)[C@H]3CC[C@]12C)C(C)C", "note": "[LAWSARITOL]", "values": [{"measurement": "inhibition at 10 µM", "setting": "[1]", "value": 40.6, "unit": "%"}, {"measurement": "viability at 10 µM", "setting": "[2]", "value": 81, "unit": "%"}]}, {"compound": "COC(=O)c1cc(OC)c2c(c1-c1c(CO)cc(OC)c3c1OCO3)OCO2", "note": "[BICYCLOL]", "values": [{"measurement": "viability at 10 µM", "setting": "[2]", "value": 80, "unit": "%"}]}, {"compound": "CC(C)=CCC[C@@H](C)[C@H]1CC[C@@]2(C)C3=C(CC[C@]12C)[C@@]1(C)CC[C@H](O)C(C)(C)[C@@H]1CC3", "note": "[LANOSTEROL]", "values": [{"measurement": "inhibition at 10 µM", "setting": "[1]", "value": 74.8, "unit": "%"}, {"measurement": "viability at 10 µM", "setting": "[2]", "value": 92, "unit": "%"}]}, {"compound": "O=c1[nH]cc(F)c(=O)[nH]1", "note": "[FLUOROURACIL]", "values": [{"measurement": "IC50", "setting": "KB", "value": 8.1, "unit": "µM"}, {"measurement": "IC50", "setting": "[3]", "value": 5.5, "unit": "µM"}]}, {"compound": "CC(C)=C(C)[C@@H]1C[C@H]([C@H]2CC[C@@]3(C)C4=C(CC[C@]23C)[C@@]2(C)CC[C@H](O)C(C)(C)[C@@H]2CC4)C(=O)O1", "values": [{"measurement": "inhibition at 10 µM", "setting": "[1]", "value": 71.9, "unit": "%"}, {"measurement": "viability at 10 µM", "setting": "[2]", "value": 91, "unit": "%"}]}, {"compound": "CC(=O)/C=C/c1ccc(O)c(O)c1", "values": [{"measurement": "IC50", "setting": "KB", "value": "> 10", "unit": "µM"}, {"measurement": "IC50", "setting": "[3]", "value": 4.7, "unit": "µM"}, {"measurement": "IC50", "setting": "A549", "value": "> 10", "unit": "µM"}]}]}
